{
  "source": "ChEMBL document CHEMBL1156806",
  "about": "“Novel synthesis and structural characterization of a high-affinity paramagnetic kinase probe for the identification of non-ATP site binders by nuclear magnetic resonance” (J Med Chem, 2010)",
  "key": {"[1]": {"target": "Tyrosine-protein kinase Lck (Homo sapiens) (UniProt P06239)", "sequence (P06239 2-509 limits assumed)": "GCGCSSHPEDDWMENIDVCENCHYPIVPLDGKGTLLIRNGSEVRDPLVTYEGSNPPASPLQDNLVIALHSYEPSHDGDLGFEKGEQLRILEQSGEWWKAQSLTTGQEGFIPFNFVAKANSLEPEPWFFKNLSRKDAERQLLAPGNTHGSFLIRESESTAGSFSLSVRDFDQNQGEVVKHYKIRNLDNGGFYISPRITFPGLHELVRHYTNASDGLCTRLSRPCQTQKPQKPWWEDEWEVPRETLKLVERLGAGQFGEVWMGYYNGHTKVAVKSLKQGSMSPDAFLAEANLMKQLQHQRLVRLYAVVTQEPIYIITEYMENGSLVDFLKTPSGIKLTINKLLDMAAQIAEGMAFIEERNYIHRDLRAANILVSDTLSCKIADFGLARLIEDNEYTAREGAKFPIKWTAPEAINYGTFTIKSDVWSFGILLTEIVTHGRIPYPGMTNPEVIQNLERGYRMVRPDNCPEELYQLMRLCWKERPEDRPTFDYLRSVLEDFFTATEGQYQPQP", "assay": "Binding affinity to LCK assessed as reduction of compound relaxation intensity ratio at 100 uM by NMR method", "summary_of_the_method": "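Lck kinase domain in 25 mM HEPES (pH 7.5), 200 mM NaCl, 10 mM MgCl2, 1 mM DTT, 5% DMSO/95% D2O; 25 °C, 600 MHz cryoprobe. T1ρ spectra at 10 and 200 ms spin-lock, 128 scans each. Ratio is the 200 ms over 10 ms resonance intensity, compared between spin-labelled probe and its reduced form.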"}, "[2]": {"target": "T1, Proto-oncogene tyrosine-protein kinase Src (Homo sapiens, UniProt P12931)", "T1 sequence (P12931 2-536 limits assumed)": "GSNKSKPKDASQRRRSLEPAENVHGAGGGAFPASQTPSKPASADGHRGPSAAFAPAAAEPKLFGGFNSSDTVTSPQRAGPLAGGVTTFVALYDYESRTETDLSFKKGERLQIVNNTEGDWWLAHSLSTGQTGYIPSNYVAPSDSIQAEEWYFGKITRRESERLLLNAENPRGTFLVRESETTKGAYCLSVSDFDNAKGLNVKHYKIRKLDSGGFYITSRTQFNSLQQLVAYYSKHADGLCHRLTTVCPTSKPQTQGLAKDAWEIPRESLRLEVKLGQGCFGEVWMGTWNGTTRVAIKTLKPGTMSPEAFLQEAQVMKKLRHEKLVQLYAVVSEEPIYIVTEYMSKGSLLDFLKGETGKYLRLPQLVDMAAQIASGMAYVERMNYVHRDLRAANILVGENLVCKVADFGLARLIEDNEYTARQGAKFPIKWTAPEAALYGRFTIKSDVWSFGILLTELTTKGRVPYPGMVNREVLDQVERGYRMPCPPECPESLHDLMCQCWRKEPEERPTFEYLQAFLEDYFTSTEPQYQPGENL", "assay": "Inhibition of staurosporine binding to ATP binding site of human SRC by saturation transfer difference spectra", "summary_of_the_method": "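Human Src kinase domain (T250-L536, Sf21 insect-cell expressed, His6-tagged, Ni-NTA then gel filtration). NMR buffer 20 mM HEPES (pH 7.5), 200 mM NaCl, 5 mM MgCl2, 2 mM DTT, 2% DMSO/98% D2O; 25 °C, 600 MHz. Saturation at 0.78 ppm for 3 s (60 × 50 ms G4 pulses). STD % is STD over 1D reference intensity.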"}, "[3]": {"target": "Tyrosine-protein kinase Lck (Homo sapiens) (UniProt P06239)", "assay": "Inhibition of AMP-PNP binding to ATP binding site of LCK by saturation transfer difference spectra", "summary_of_the_method": "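Lck kinase domain in 25 mM HEPES (pH 7.5), 200 mM NaCl, 10 mM MgCl2, 1 mM DTT, 5% DMSO/95% D2O; 25 °C, 600 MHz. Ligand is in large excess over protein. Protein saturated at 0.78 ppm for 3 s with 60 G4 Gaussian cascade pulses of 50 ms, 1 ms apart. STD % is peak intensity in STD spectrum over 1D 1H reference.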"}, "[4]": {"target": "Cyclin-dependent kinase 2/cyclin A (Homo sapiens, UniProt P24941)", "assay": "Inhibition of CDK2/Cyclin A", "type": "protein-complex assay"}, "[5]": {"target": "Tyrosine-protein kinase ABL1 (Homo sapiens, UniProt P00519)", "assay": "Inhibition of Abl 1", "summary_of_the_method": "(§1)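 Commercial recombinant kinases with kinase-optimised fluorescent peptide substrate at 1.5 μM and ATP at each kinase's measured Km; enzyme below 50 nM final. 11-point titration in DMSO, […] to 5 nM final. Room temperature, 1-2 h, to 20-30% substrate phosphorylation. EDTA stop, then substrate/product electrophoretic separation. IC50 from a Hill-equation fit of percent inhibition.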"}, "[6]": {"target": "Protein kinase C beta type (Homo sapiens, UniProt P05771)", "assay": "Inhibition of PKCbeta1"}, "[7]": {"target": "T1, Proto-oncogene tyrosine-protein kinase Src", "assay": "Inhibition of AMP-PNP binding to ATP binding site of human SRC by saturation transfer difference spectra"}, "[8]": {"target": "Tyrosine-protein kinase Fyn (Homo sapiens, UniProt P06241)", "assay": "Inhibition of Fyn", "summary_of_the_method": "as §1"}, "Aurora kinase B": {"target": "Aurora kinase B (Homo sapiens, UniProt Q96GD4)", "assay": "Inhibition of Aurora B", "summary_of_the_method": "as §1"}, "[9]": {"target": "T2, Mitogen-activated protein kinase kinase kinase kinase 2 (Homo sapiens, UniProt Q12851)", "T2 sequence (Q12851 whole entry)": "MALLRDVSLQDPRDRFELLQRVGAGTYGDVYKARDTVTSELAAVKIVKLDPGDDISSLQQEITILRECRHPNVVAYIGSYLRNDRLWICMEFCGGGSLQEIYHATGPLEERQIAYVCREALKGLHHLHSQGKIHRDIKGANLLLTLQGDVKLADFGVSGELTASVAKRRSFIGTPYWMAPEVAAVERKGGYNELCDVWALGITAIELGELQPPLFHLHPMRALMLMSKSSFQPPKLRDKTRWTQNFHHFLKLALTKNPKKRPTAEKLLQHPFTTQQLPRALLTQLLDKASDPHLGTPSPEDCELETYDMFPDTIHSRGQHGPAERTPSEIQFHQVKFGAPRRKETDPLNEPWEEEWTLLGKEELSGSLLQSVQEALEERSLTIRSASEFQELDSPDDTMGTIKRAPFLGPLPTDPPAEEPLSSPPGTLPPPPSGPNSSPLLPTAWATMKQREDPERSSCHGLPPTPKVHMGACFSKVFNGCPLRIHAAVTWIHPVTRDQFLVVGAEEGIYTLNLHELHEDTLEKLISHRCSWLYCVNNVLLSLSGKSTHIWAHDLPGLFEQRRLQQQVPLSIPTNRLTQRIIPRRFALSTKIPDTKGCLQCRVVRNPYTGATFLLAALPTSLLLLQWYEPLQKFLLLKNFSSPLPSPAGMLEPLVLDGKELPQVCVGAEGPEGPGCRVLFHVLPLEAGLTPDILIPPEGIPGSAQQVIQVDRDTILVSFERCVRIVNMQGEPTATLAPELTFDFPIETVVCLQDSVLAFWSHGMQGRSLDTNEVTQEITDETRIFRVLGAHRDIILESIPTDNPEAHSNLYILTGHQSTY", "assay": "Inhibition of GCK", "summary_of_the_method": "as §1"}, "[10]": {"target": "Tyrosine-protein kinase Lyn (Homo sapiens, UniProt P07948)", "assay": "Inhibition of Lyn A", "summary_of_the_method": "as §1"}, "[11]": {"target": "Mitogen-activated protein kinase 14 (Homo sapiens, UniProt Q16539)", "sequence (Q16539 whole entry)": "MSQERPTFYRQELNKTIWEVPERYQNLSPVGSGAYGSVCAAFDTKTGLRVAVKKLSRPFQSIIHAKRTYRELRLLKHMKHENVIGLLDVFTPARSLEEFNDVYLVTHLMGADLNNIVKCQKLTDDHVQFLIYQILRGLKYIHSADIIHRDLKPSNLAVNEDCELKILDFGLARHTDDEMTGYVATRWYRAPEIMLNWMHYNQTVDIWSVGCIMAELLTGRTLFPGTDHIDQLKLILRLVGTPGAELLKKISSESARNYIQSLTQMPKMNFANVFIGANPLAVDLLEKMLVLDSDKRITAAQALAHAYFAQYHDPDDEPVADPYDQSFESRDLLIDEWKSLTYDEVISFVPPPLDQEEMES", "assay": "Inhibition of p38alpha"}, "[12]": {"target": "Casein kinase I isoform gamma-1 (Homo sapiens, UniProt Q9HCP0)", "sequence (Q9HCP0 whole entry, canonical isoform)": "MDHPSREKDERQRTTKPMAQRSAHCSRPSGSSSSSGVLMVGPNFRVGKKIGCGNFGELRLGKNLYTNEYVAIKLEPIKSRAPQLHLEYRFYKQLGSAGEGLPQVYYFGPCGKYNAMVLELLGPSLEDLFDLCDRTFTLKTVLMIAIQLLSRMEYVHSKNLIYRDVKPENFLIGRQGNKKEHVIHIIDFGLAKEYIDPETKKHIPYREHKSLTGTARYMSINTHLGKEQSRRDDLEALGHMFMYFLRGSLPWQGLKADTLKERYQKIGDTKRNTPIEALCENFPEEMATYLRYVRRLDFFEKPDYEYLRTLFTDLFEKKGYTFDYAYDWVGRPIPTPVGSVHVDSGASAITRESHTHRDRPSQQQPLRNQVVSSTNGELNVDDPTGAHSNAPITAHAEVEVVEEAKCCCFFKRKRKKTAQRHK", "assay": "Inhibition of CK1gamma1"}, "[13]": {"target": "Protein kinase C alpha type (Homo sapiens, UniProt P17252)", "assay": "Inhibition of PKCalpha", "summary_of_the_method": "as §1"}, "[14]": {"target": "Cyclin-dependent kinase 1/cyclin B (Homo sapiens, UniProt P06493)", "assay": "Inhibition of CDK1/Cyclin B", "type": "protein-complex assay"}, "[15]": {"target": "Mitogen-activated protein kinase 1 (Homo sapiens, UniProt P28482)", "assay": "Inhibition of ERK2"}, "[16]": {"target": "T1, Proto-oncogene tyrosine-protein kinase Src", "assay": "Inhibition of src kinase", "summary_of_the_method": "as §1"}, "[17]": {"target": "Tyrosine-protein kinase HCK (Homo sapiens, UniProt P08631)", "assay": "Inhibition of Hck", "summary_of_the_method": "as §1"}, "[18]": {"target": "Ribosomal protein S6 kinase alpha-1 (Homo sapiens, UniProt Q15418)", "assay": "Inhibition of RSK1"}, "[19]": {"assay": "Inhibition of PKA"}, "[20]": {"target": "Platelet-derived growth factor receptor alpha (Homo sapiens, UniProt P16234)", "sequence (P16234 whole entry)": "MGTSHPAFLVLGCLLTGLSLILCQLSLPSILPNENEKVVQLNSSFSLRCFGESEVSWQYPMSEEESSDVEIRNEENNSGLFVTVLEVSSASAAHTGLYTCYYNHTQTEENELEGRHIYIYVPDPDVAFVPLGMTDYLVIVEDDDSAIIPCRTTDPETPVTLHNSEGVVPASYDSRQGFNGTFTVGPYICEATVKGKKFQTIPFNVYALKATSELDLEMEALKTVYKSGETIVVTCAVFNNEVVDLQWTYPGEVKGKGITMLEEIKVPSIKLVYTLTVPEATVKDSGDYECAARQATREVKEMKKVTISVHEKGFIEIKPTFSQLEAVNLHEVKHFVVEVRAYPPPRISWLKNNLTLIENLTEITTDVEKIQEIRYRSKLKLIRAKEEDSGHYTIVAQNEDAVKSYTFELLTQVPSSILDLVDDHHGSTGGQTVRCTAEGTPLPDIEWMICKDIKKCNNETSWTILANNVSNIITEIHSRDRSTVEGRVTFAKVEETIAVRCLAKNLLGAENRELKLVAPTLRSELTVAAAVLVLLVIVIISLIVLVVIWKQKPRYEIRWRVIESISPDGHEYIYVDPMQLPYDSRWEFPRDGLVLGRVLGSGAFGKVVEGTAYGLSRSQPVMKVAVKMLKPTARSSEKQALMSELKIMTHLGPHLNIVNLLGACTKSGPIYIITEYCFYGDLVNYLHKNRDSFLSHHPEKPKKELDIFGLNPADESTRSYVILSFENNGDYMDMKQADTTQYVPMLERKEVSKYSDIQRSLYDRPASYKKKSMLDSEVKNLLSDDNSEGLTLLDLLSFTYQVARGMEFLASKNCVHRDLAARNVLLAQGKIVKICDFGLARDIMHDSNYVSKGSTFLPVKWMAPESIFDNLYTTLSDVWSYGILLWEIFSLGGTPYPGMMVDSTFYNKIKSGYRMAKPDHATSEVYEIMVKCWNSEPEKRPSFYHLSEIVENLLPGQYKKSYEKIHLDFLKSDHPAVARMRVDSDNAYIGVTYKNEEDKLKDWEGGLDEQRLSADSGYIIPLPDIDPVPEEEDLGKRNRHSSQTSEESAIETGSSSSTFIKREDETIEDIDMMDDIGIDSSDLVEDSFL", "assay": "Inhibition of PDGFRalpha", "summary_of_the_method": "as §1"}, "[21]": {"target": "Vascular endothelial growth factor receptor 2 (Homo sapiens, UniProt P35968)", "sequence (P35968 whole entry)": "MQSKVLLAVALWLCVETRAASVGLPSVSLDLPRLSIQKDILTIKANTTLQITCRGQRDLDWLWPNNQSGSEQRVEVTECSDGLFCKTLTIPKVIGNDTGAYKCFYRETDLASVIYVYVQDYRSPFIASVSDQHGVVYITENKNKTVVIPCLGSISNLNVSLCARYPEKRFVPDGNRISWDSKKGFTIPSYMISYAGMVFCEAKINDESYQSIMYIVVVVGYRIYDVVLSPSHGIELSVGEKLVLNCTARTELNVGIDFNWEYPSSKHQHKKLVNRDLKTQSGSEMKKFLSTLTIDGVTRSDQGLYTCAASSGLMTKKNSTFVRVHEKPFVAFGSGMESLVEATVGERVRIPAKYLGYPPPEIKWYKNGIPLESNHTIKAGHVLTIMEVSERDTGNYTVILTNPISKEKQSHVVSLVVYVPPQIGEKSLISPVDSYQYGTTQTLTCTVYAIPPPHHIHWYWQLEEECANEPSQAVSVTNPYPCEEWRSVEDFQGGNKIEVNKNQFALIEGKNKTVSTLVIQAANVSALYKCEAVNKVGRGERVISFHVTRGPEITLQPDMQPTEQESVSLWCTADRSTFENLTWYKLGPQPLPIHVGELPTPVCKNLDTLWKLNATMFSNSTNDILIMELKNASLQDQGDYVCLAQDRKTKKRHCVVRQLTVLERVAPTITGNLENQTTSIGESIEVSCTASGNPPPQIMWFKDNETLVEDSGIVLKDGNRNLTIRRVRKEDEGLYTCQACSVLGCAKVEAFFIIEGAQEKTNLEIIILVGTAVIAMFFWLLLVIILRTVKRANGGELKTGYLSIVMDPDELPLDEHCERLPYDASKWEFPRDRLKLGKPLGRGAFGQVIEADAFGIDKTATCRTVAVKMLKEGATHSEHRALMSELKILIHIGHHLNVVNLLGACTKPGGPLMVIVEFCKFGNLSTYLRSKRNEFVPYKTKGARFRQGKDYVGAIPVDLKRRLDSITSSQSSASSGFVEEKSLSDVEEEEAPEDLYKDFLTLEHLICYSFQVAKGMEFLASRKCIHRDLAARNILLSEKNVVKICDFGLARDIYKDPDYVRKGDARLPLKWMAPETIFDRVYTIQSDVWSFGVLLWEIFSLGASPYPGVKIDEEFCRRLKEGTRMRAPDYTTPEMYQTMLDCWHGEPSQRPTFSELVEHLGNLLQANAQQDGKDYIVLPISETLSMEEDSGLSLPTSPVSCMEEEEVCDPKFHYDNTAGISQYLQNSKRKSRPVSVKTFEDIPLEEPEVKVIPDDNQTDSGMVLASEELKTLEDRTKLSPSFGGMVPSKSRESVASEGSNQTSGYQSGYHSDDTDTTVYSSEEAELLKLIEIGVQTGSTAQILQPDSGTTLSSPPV", "assay": "Inhibition of KDR", "summary_of_the_method": "as §1"}, "[22]": {"target": "MAP kinase-activated protein kinase 2 (Homo sapiens, UniProt P49137)", "assay": "Inhibition of MK2"}, "[23]": {"target": "T1, Proto-oncogene tyrosine-protein kinase Src", "assay": "Inhibition of src kinase by functional activity assay of the Src kinase domain"}},
  "note": "Activity calls are given as the source filed them. No cut-off for these calls is given here.",
  "data": [
    {"compound": "O=C(O)c1ccccc1Nc1ccccc1", "values": [
      {"measurement": "Activity", "setting": "[1]", "result": "Active"},
      {"measurement": "Activity", "setting": "[2]", "result": "inactive"},
      {"measurement": "Activity", "setting": "[3]", "result": "Active"}
    ]},
    {"compound": "CC1(C)CC(NC(=O)c2cccc(-c3cc4nccc(Nc5cccc(O)c5)n4n3)c2)CC(C)(C)N1[O]", "values": [
      {"measurement": "IC50", "setting": "[4]", "result": "> 50000", "unit": "nM"},
      {"measurement": "IC50", "setting": "[5]", "result": 5, "unit": "nM"},
      {"measurement": "IC50", "setting": "[6]", "result": "> 60000", "unit": "nM"},
      {"measurement": "Activity", "setting": "[7]", "result": "Active"},
      {"measurement": "IC50", "setting": "[8]", "result": 5, "unit": "nM"},
      {"measurement": "IC50", "setting": "Aurora kinase B", "result": 2900, "unit": "nM"},
      {"measurement": "IC50", "setting": "[9]", "result": 24, "unit": "nM"},
      {"measurement": "IC50", "setting": "[10]", "result": 7, "unit": "nM"},
      {"measurement": "IC50", "setting": "[11]", "result": "> 50000", "unit": "nM"},
      {"measurement": "IC50", "setting": "[12]", "result": "> 50000", "unit": "nM"},
      {"measurement": "IC50", "setting": "[13]", "result": 1300, "unit": "nM"},
      {"measurement": "Activity", "setting": "[3]", "result": "Active"},
      {"measurement": "IC50", "setting": "[14]", "result": "> 50000", "unit": "nM"},
      {"measurement": "IC50", "setting": "[15]", "result": "> 50000", "unit": "nM"},
      {"measurement": "IC50", "setting": "[16]", "result": 5, "unit": "nM"},
      {"measurement": "IC50", "setting": "[17]", "result": 16, "unit": "nM"},
      {"measurement": "IC50", "setting": "[18]", "result": "> 50000", "unit": "nM"},
      {"measurement": "IC50", "setting": "[19]", "result": "> 50000", "unit": "nM"},
      {"measurement": "IC50", "setting": "[20]", "result": 38, "unit": "nM"},
      {"measurement": "IC50", "setting": "[21]", "result": 3.3, "unit": "nM"},
      {"measurement": "IC50", "setting": "[22]", "result": "> 50000", "unit": "nM"}
    ]},
    {"compound": "O=C(Cc1ccc(-c2ccc(OCCN3CCOCC3)cc2)cn1)NCc1ccccc1", "note": "[TIRBANIBULIN]", "values": [
      {"measurement": "Activity", "setting": "[7]", "result": "inactive"},
      {"measurement": "Activity", "setting": "[1]", "result": "Active"},
      {"measurement": "Activity", "setting": "[2]", "result": "inactive"},
      {"measurement": "Activity", "setting": "[3]", "result": "Active"},
      {"measurement": "IC50", "setting": "[23]", "result": 40000, "unit": "nM"},
      {"measurement": "IC50", "setting": "[16]", "result": "> 20000", "unit": "nM"}
    ]}
  ]
}
